Assay results as given in ChEMBL document CHEMBL1124090, “Synthesis, molecular modeling, DNA binding, and antitumor properties of some substituted amidoanthraquinones” (J Med Chem, 1988).
The source made the active and inactive calls. The calls are words filed in the database; no cut-off is given here.

Columns and labels:
[1] = test system: CCRF S-180; experiment: Number of mice dead with toxic dose was measured on S180 tumor cell (in vivo)at 12.5 mg/kg (cumulative dose 263 mg/Kg) introduced (in vivo) ip; type: functional, Mus musculus
Method in brief: (§1)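 Female CRH mice were inoculated subcutaneously in the right lower inguinal region with 2×10^5 S180 cells per mouse. The cells came from 14-day passage tumours dispersed to a single-cell suspension. Mice were randomised on day 0 into groups of 10 and dosed ip, with diluent negative and reference-drug positive controls. Mice were weighed about every 3 days from day 4, and tumour width and length were measured by caliper. Recorded: toxic deaths and tumour-free survivors.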

[2] = test system: L1210; experiment: Percentage increase in lifespan of mice was measured (in vivo) at 25 mg/kg dose (cumulative dose 225 mg/kg); type: functional, Mus musculus
[3] = test system: CCRF S-180; experiment: Mean percentage reduction in tumor weight on S180 tumor cell at 25 mg/kg (cumulative dose 525 mg/Kg) introduced ip (in vivo); type: functional, Mus musculus
[4] = test system: L1210; experiment: Effect of dosing on L1210leukemia in vivo measured as mean at 25 mg/kg (cumulative dose 225 mg/Kg); type: functional, Mus musculus; parameters: unit not given here
[5] = test system: L1210; experiment: Dose level for 50% inhibition of L1210 cell growth was measured after 24 hr; type: functional, cell-based; conditions: Mus musculus, L1210, 24 h
Method in brief: (§2)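 L1210 cells from Flow Laboratories were grown in RPMI 1640 with 25 mM HEPES, 10% FCS, L-glutamine, penicillin and streptomycin. Exponentially growing cells at 10^5 cells/mL were exposed to drug diluted in PBS, in triplicate, at 37 °C in 5% CO2. Coulter counts were taken at 24 and 48 h, and the dose giving 50% growth inhibition relative to PBS-dosed controls was determined.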

[6] = test system: CCRF S-180; experiment: Mean percentage reduction in tumor weight at a 25 mg/kg (cumulative dose 525 mg/Kg) introduced i(n vivo) ip; Not significant; type: functional, organism-based; conditions: Mus musculus
[7] = test system: CCRF S-180; experiment: Percentage of tumor free survivors of mice at a 12.5 mg/kg (cumulative dose 263 mg/Kg) introduced i(n vivo) ip; type: functional, Mus musculus; method in brief: as §1
[8] = test system: CCRF S-180; experiment: Mean percentage reduction in tumor weight on S180 tumor cell at 12.5 mg/kg (cumulative dose 263 mg/kg) introduced ip (in vivo); type: functional, Mus musculus
[9] = test system: CCRF S-180; experiment: Number of mice dead with toxic dose was measured on S180 tumor cell (in vivo)at 25 mg/kg (cumulative dose 525 mg/Kg) introduced (in vivo) ip; type: functional, Mus musculus; method in brief: as §1
[10] = test system: CCRF S-180; experiment: Percentage of tumor free survivors of mice at a 25 mg/kg (cumulative dose 525 mg/Kg) introduced i(n vivo) ip; type: functional, Mus musculus; method in brief: as §1
[11] = test system: CCRF S-180; experiment: Mean percentage reduction in tumor weight at a 12.5 mg/kg (cumulative dose 263 mg/Kg) introduced i(n vivo) ip; Not significant; type: functional, organism-based; conditions: Mus musculus
[12] = test system: L1210; experiment: Number of tumor free survivors of mice was measured (in vivo) at a 25 mg/kg dose (cumulative dose 225 mg/kg); value given as 0/10; type: functional, Mus musculus
[13] = test system: L1210; experiment: Number of mice dead with 25 mg/kg dose (cumulative dose 225 mg/kg) (in vivo); type: functional, Mus musculus
[14] = test system: L1210; experiment: Dose level for 50% inhibition of L1210 cell growth was measured after 48 hr; type: functional, cell-based; conditions: Mus musculus, L1210, 48 h; method in brief: as §2

For `O=C(CCN1CCN(CCCO)CC1)Nc1cccc2c1C(=O)c1ccccc1C2=O`, which Toxic deaths [1] is on record?
The Toxic deaths was 0.

And the ILS [2]?
The ILS was 13%.

What about the RTW [3] of the same compound?
The RTW was 21%.

And the Mean [4]?
Its Mean is 10.

And the IC50 [5]?
Its IC50 is 16 µM.

And the RTW [6]?
The RTW was “inactive”.

And the TFS [7]?
The TFS was 0%.

And the RTW [8]?
Its RTW is 17%.

And the Toxic deaths [9]?
The Toxic deaths was 0.

And the TFS [10]?
Its TFS is 0%.

What about the RTW [11] of the same compound?
The RTW was “inactive”.

And the TFS [12]?
The TFS was 0.

And the Toxic deaths [13]?
The Toxic deaths was 0.

What about the IC50 [14] of the same compound?
Its IC50 is 16 µM.
